Experimental data pooled from the literature.
Target: Tyrosine-protein kinase Fer (FER, Homo sapiens, UniProt P16591)

SMILES | test | setting | remaining binding [%]
C[C@@]1(Cc2ccc(C#N)cc2)C(=O)N(c2cc(Cl)cc(Cl)c2)c2ncc(C(=O)NC3(c4nc(C5CCC5)no4)CC3)n21 | cell-free assay, competition with immobilised ligand | 1 µM | 100
COc1ccnn2ncc(-c3ccnc(N(C)C)n3)c12 | binding | 1 µM | 100
CC(=O)c1c(NS(C)(=O)=O)c2cc(-c3ccc(Cl)cc3)c(-c3ccc(Cl)cc3Cl)nc2n(C)c1=O | cell-free assay, competition with immobilised ligand | 1 µM | 100
Nc1ncc2c(n1)-c1c([nH]c3ccc(C#CC4CC4)cc13)CCCC2 | binding, competition with immobilised ligand | 1 µM | 100
FC(F)(F)Oc1cccc(-c2cnc3ccc(-c4ccncc4)nn23)c1 | cell-free assay, competition with immobilised ligand | 5 µM | 90
O=C(NCC1CCOCC1)c1n[nH]cc1NC(=O)c1c(F)cccc1F | binding, competition with immobilised ligand | 1 µM | 100
C[C@@H]1CCN(c2nccc(-c3cnn4ncccc34)n2)C1 | binding | 1 µM | 100
CNC(=O)[C@@H]1CC[C@@H](n2c(-c3ccc4cnccc4c3)nc3ccc(C(=O)NCc4cccc(C(N)=O)c4)cc32)C1 | binding, competition with immobilised ligand | 1 µM | 100
CN(C)c1ncc(F)c(-c2cnn3ncccc23)n1 | binding | 1 µM | 82
CS(=O)(=O)N1CCCC(NC(=O)[C@H](CCC2CCCCC2)NC(=O)c2ccc(CNC(=O)c3cnc4ccccn34)cc2)C1 (stereo partly drawn) | cell-free assay, competition with immobilised ligand | 0.1 µM | 99
Cc1cnc(Nc2ccc(C(=O)N3CCC(N4CCCC4)CC3)cc2)nc1-c1cc2ccccc2s1 | binding, competition with immobilised ligand | 1 µM | 84
O=C(NC[C@@H]1[C@H]2CN(C(=O)OCc3cc(C(F)(F)F)cc(C(F)(F)F)c3)C[C@@H]12)c1ccc2[nH]nnc2c1 | cell-free assay, competition with immobilised ligand | 1 µM | 97
O=C(c1ccc(Nc2nccc(-c3cc4ccccc4s3)n2)cc1)N1CCC(N2CCCC2)CC1 | binding, competition with immobilised ligand | 1 µM | 100
c1cnn2ncc(-c3ccnc(N4CCC45COC5)n3)c2c1 | binding | 1 µM | 91
c1cncc(-c2cccc(Nc3nccc(NC4CCCCC4)n3)c2)c1 | binding, competition with immobilised ligand | 10 µM | 83
COc1ncc2cc3ccccc3nc2c1C#N | cell-free assay, competition with immobilised ligand | 5 µM | 100
O=C(NCCCN1CCOCC1)c1ccc(Nc2nccc(-c3cc4ccccc4s3)n2)cc1 | binding, competition with immobilised ligand | 1 µM | 100
CCC(=O)N[C@H]1CC[C@@H](C(=O)N(C)c2ccc(-c3nc4ccccc4o3)cc2)C1 | cell-free assay, competition with immobilised ligand | 1 µM | 90
CN(c1nccc(-c2cnn3ncccc23)n1)C1CC1 | binding | 1 µM | 100
CC(=O)N1CCC(c2ccc(C(=O)NC(=N)N)cc2C(F)(F)F)CC1 | cell-free assay, competition with immobilised ligand | 1 µM | 96
N[C@H]1CCN(c2nccc(-c3cnn4ncccc34)n2)C1 | binding | 1 µM | 97
